Laboratory results: ChEMBL document CHEMBL4251569, “Camptothecin-psammaplin A hybrids as topoisomerase I and HDAC dual-action inhibitors” (Eur J Med Chem, 2018)
Activity calls are given as the source filed them. The rule behind the calls is not given here.

Assays:
[1] = tested on: MM473; assay: cells; type: functional, cell-based; settings: Homo sapiens, MM473, 72 h
[2] = Cell cycle arrest in human MM487 cells assessed as accumulation at G2/M phase at 0.3 uM after 72 hrs by propidium iodide staining-based flow cytometric method (reference value: 5.4%); type: functional
[3] = Cell cycle arrest in human MM487 cells assessed as accumulation at G2/M phase at 0.3 uM after 48 hrs by propidium iodide staining-based flow cytometric method (reference value: 12.5%); type: functional
[4] = tested on: DG-75; assay: cells; type: functional, cell-based; settings: Homo sapiens, DG-75, 72 h
[5] = target: Histone deacetylase 4 (Homo sapiens, UniProt P56524); assay: Inhibition of HDAC4 (unknown origin) using fluorogenic substrate after 1 to 2 hrs by fluorescence assay
Sequence of Histone deacetylase 4 (P56524 whole entry): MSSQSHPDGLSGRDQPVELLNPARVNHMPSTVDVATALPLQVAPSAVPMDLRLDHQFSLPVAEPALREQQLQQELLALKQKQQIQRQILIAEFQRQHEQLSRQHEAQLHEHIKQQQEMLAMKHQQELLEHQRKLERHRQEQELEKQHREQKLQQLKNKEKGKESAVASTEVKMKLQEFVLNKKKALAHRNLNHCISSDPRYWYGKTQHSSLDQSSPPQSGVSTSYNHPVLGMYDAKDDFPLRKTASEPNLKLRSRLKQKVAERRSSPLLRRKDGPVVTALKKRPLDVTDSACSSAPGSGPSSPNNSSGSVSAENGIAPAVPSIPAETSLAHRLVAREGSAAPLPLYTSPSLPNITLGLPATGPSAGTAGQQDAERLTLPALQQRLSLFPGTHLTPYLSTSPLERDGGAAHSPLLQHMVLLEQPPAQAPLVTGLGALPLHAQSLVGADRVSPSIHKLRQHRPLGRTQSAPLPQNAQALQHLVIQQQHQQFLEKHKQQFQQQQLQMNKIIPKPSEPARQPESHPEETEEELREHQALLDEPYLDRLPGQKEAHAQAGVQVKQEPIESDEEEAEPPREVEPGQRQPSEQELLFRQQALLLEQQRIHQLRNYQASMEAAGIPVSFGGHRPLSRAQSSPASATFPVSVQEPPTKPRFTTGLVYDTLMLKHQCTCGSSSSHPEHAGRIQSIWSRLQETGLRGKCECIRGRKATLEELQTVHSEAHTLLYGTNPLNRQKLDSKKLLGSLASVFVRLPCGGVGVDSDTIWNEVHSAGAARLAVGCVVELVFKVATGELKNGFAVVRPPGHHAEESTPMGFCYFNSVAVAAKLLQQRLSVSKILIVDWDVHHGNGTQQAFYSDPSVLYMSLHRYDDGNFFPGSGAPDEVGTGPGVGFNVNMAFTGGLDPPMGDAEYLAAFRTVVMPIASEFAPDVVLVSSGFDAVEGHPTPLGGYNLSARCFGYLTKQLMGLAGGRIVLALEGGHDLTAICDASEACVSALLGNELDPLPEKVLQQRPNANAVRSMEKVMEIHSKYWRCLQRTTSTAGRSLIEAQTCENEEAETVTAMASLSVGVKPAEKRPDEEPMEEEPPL
Procedure, shortened: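 Purified HDAC4 preincubated with compound (10 concentrations from 10 µM, triplicate, final 1% DMSO) in 50 mM Tris-HCl pH 8.0, 137 mM NaCl, 2.7 mM KCl, 1 mM MgCl2, 1 mg/ml BSA. Class 2a trifluoroacetyl-lysine fluorogenic substrate added and incubated 1–2 h at 30 °C. Developer with TMP269 stops the reaction; fluorescence read at ex 360/em 460 at plateau. Activity is relative to DMSO, and IC50 comes from a sigmoidal fit.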

[6] = tested on: MM473; assay: Cell cycle arrest in human MM473 cells assessed as accumulation at G2/M phase at 4 uM after 72 hrs by propidium iodide staining-based flow cytometric method (reference value: 4.6%); type: functional
[7] = tested on: MM473; assay: Induction of apoptosis in human MM473 cells at 4 uM after 24 hrs by propidium iodide staining-based flow cytometric method (reference value: 2.5%); type: functional
[8] = cells; type: functional, cell-based; settings: Homo sapiens, A2780/DX, 72 h
[9] = Cell cycle arrest in human MM487 cells assessed as accumulation at G2/M at 0.3 uM after 24 hrs by propidium iodide staining-based flow cytometric method (reference value: 16.9%); type: functional
[10] = tested on: MM473; assay: Cell cycle arrest in human MM473 cells assessed as accumulation at G0/G1 phase at 4 uM after 48 hrs by propidium iodide staining-based flow cytometric method (reference value: 71.8%); type: functional
[11] = tested on: NB-4; assay: cells; type: functional, cell-based; settings: Homo sapiens, NB-4, 72 h
[12] = tested on: MM473; assay: Cell cycle arrest in human MM473 cells assessed as accumulation at S phase at 4 uM after 24 hrs by propidium iodide staining-based flow cytometric method (reference value: 29.8%); type: functional
[13] = Cell cycle arrest in human MM487 cells assessed as accumulation at S phase at 0.3 uM after 72 hrs by propidium iodide staining-based flow cytometric method (reference value: 14.6%); type: functional
[14] = tested on: HT-29; assay: Antiproliferative activity against human HT-29 cells after 72 hrs by SRB assay; type: functional, cell-based; settings: HT-29, 72 h
[15] = cells; type: functional, cell-based; settings: Homo sapiens, 72 h
[16] = Induction of apoptosis in human MM487 cells at 0.3 uM after 24 hrs by propidium iodide staining-based flow cytometric method (reference value: 0.5%); type: functional
[17] = target: Polyamine deacetylase HDAC10 (Homo sapiens, UniProt Q969S8); assay: Inhibition of HDAC10 (unknown origin) using RHKK(Ac)AMC as substrate after 1 to 2 hrs by fluorescence assay
Sequence of Polyamine deacetylase HDAC10 (Q969S8 whole entry): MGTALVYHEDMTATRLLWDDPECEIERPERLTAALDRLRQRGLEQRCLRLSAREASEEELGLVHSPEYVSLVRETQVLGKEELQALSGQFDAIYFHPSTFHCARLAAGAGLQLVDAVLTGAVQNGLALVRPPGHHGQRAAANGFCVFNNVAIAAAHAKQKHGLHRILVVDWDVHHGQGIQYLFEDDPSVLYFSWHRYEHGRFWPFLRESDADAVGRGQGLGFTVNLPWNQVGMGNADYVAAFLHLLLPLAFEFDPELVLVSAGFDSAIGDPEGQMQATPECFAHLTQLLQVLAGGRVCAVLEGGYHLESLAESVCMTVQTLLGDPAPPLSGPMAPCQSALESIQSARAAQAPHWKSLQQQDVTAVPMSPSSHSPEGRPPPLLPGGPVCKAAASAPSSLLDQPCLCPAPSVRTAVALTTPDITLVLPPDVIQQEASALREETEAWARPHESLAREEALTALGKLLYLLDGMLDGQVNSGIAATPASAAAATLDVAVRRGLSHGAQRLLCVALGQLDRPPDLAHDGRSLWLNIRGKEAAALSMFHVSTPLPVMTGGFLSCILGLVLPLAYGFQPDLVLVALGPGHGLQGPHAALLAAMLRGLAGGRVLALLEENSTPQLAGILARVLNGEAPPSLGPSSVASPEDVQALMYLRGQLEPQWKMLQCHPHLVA

[18] = cells; type: functional, cell-based; settings: Homo sapiens, 72 h; remark: listed apart in the source
[19] = target: Protein deacetylase HDAC6 (Homo sapiens) (UniProt Q9UBN7); assay: Inhibition of HDAC6 in human MM473 cells assessed as increase in hyperacetylation of cytoplasmic alpha-tubulin at 0.2 to 0.5 uM after 24 hrs by Western blot method; type: cell-based
Sequence of Protein deacetylase HDAC6 (Homo sapiens) (Q9UBN7 whole entry): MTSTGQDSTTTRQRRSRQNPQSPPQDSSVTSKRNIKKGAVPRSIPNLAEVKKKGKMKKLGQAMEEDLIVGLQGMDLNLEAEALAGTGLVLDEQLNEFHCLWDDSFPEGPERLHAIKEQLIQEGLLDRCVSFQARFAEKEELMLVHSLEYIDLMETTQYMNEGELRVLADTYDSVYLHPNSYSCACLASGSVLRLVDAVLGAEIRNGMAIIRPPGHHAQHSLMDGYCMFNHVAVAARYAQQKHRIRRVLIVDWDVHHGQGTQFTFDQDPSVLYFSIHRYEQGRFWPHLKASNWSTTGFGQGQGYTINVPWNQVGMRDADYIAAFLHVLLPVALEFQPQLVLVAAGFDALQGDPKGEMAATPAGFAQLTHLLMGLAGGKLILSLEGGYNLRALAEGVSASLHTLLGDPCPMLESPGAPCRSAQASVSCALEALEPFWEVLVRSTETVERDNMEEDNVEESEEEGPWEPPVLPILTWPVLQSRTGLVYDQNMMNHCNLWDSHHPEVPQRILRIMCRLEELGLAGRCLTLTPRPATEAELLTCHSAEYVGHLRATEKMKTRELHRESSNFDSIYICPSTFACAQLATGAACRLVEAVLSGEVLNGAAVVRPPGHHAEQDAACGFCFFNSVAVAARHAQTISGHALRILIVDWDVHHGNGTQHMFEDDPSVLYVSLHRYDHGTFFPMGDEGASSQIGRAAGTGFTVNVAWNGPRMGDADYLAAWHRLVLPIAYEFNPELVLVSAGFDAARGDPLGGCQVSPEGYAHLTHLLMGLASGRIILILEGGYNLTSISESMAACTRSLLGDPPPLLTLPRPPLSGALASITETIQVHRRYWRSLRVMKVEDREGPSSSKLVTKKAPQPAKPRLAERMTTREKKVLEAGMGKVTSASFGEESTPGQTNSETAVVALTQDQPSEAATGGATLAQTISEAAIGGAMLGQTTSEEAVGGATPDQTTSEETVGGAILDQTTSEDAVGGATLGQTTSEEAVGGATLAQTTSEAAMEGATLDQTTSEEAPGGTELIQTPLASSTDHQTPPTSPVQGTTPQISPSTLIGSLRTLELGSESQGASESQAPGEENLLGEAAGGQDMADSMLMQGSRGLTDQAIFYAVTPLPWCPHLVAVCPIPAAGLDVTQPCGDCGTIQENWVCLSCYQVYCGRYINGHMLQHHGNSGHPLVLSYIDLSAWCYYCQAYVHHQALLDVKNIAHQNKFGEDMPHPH
Procedure, shortened: (§1)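 MM473 cells treated 24 h (0.2 and 0.5 µM), lysed in NP-40 or RIPA with protease/phosphatase inhibitors; 40 µg protein run on SDS-PAGE, transferred to nitrocellulose, blocked in 5% milk/TBST, probed overnight for acetyl-H4, H4, acetyl-tubulin and α-tubulin, HRP secondaries, ECL chemiluminescence; band density normalised to α-tubulin.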

[20] = tested on: MM473; assay: Induction of apoptosis in human MM473 cells at 4 uM after 48 hrs by propidium iodide staining-based flow cytometric method (reference value: […]); type: functional
[21] = Induction of apoptosis in human MM487 cells at 0.3 uM after 72 hrs by propidium iodide staining-based flow cytometric method (reference value: 0.6%); type: functional
[22] = tested on: HepG2; assay: Antiproliferative activity against human HepG2 cells after 72 hrs by SRB assay; type: functional, cell-based; settings: HepG2, 72 h
[23] = tested on: JeKo-1; assay: cells; type: functional, cell-based; settings: Homo sapiens, JeKo-1, 72 h
[24] = Cell cycle arrest in human MM487 cells assessed as accumulation at G0/G1 phase at 0.3 uM after 72 hrs by propidium iodide staining-based flow cytometric method (reference value: 80%); type: functional
[25] = tested on: A-431; assay: cells; type: functional, cell-based; settings: Homo sapiens, A-431, 72 h
[26] = tested on: L-428; assay: cells; type: functional, cell-based; settings: Homo sapiens, L-428, 72 h
[27] = Cell cycle arrest in human MM487 cells assessed as accumulation at G0/G1 phase at 0.3 uM after 24 hrs by propidium iodide staining-based flow cytometric method (reference value: 57.9%); type: functional
[28] = tested on: MM473; assay: Cell cycle arrest in human MM473 cells assessed as accumulation at G0/G1 phase at 4 uM after 24 hrs by propidium iodide staining-based flow cytometric method (reference value: 54.5%); type: functional
[29] = tested on: NCI-H460; assay: cells; type: functional, cell-based; settings: Homo sapiens, NCI-H460, 72 h
[30] = Cell cycle arrest in human MM487 cells assessed as accumulation at S phase at 0.3 uM after 24 hrs by propidium iodide staining-based flow cytometric method (reference value: 25.2%); type: functional
[31] = target: Histone deacetylase (HDAC1 and HDAC2) (Homo sapiens) (UniProt Q13547+Q92769); assay: Inhibition of HDAC1/2 in human MM473 cells assessed as increase in hyperacetylation of nuclear histone H4 at 0.2 to 0.5 uM after 24 hrs by Western blot method; type: cell-based
Sequence of Histone deacetylase (HDAC1 and HDAC2) (Homo sapiens) (Q13547 whole entry, looked up): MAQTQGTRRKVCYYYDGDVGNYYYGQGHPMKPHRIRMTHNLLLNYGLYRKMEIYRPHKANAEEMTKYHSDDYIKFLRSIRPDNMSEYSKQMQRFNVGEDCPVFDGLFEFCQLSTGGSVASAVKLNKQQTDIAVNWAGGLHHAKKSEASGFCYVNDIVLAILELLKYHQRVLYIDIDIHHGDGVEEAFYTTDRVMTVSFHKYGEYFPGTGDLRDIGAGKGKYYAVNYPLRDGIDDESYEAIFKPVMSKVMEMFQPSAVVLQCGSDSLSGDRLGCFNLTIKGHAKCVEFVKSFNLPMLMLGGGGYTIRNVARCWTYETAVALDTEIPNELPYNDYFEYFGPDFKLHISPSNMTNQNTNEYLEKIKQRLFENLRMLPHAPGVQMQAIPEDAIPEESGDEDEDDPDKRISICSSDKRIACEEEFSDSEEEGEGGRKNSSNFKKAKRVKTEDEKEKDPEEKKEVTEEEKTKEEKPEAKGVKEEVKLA
Sequence of Histone deacetylase (HDAC1 and HDAC2) (Homo sapiens) (Q92769 whole entry, looked up): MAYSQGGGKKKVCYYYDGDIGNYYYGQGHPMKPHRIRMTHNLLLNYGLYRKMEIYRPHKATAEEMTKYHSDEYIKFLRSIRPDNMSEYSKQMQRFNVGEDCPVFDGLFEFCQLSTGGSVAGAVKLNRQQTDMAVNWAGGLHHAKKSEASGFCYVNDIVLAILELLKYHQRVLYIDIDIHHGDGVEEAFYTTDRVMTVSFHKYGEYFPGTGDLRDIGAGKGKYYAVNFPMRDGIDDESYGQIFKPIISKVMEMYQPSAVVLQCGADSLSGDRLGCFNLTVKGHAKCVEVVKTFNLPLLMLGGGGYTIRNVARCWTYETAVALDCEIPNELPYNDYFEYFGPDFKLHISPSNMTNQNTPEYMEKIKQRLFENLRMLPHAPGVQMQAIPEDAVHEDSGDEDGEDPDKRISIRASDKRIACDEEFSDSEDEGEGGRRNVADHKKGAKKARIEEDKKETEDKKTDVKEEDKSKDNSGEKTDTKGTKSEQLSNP
Procedure, shortened: as §1

[32] = Induction of apoptosis in human MM487 cells at 0.3 uM after 48 hrs by propidium iodide staining-based flow cytometric method (reference value: 0.3%); type: functional
[33] = Cell cycle arrest in human MM487 cells assessed as accumulation at S phase at 0.3 uM after 48 hrs by propidium iodide staining-based flow cytometric method (reference value: 13.7%); type: functional
[34] = tested on: HeLa; assay: cells; type: functional, cell-based; settings: Homo sapiens, 72 h
[35] = tested on: CAPAN-1; assay: cells; type: functional, cell-based; settings: Homo sapiens, CAPAN-1, 72 h
[36] = tested on: MM473; assay: Cell cycle arrest in human MM473 cells assessed as accumulation at G2/M phase at 4 uM after 48 hrs by propidium iodide staining-based flow cytometric method (reference value: 4.3%); type: functional
[37] = tested on: MM473; assay: Antitumor activity against human MM473 cells xenografted in CD1 nude mouse assessed as inhibition of tumor volume at 90 mg/kg, iv administered every 4 days per week for 3 weeks measured 10 days post last dose by luciferase reporter assay relative to vehicle-treated control; type: functional
Procedure, shortened: (§2)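 MM473 mesothelioma cells (F-10, 10% FBS, G418; mycoplasma-checked, >95% viable) injected intrapleurally, 1x10⁶ in 200 µl M199 per CD-1 nude mouse. Treatment i.v. from day 15 when tumours were growing, in 10% 1:1 ethanol–Cremophor in saline, q4dx3w; vehicle control. Tumour burden followed weekly by IVIS bioluminescence after i.p. D-luciferin (100 µL/10 g), as average radiance; body weight recorded.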

[38] = tested on: MM473; assay: Cell cycle arrest in human MM473 cells assessed as accumulation at S phase at 4 uM after 72 hrs by propidium iodide staining-based flow cytometric method (reference value: 15.1%); type: functional
[39] = target: Histone deacetylase 1 (Homo sapiens, UniProt Q13547); assay: Inhibition of HDAC1 (unknown origin) using RHKK(Ac)AMC as substrate after 1 to 2 hrs by fluorescence assay
Sequence of Histone deacetylase 1 (Q13547 whole entry): as the sequence (Q13547 whole entry, looked up) above

[40] = tested on: MM473; assay: Cell cycle arrest in human MM473 cells assessed as accumulation at G2/M at 4 uM after 24 hrs by propidium iodide staining-based flow cytometric method (reference value: 15.7%); type: functional
[41] = tested on: A2780; assay: cells; type: functional, cell-based; settings: Homo sapiens, A2780, 72 h
[42] = tested on: U2932; assay: cells; type: functional, cell-based; settings: Homo sapiens, U2932, 72 h
[43] = tested on: MM473; assay: Cell cycle arrest in human MM473 cells assessed as accumulation at S phase at 4 uM after 48 hrs by propidium iodide staining-based flow cytometric method (reference value: 23.9%); type: functional
[44] = cells; type: functional, cell-based; settings: Homo sapiens, MINO, 72 h
[45] = tested on: DU-145; assay: cells; type: functional, cell-based; settings: Homo sapiens, DU-145, 72 h
[46] = tested on: Mus musculus; assay: Toxicity in CD1 nude mouse xenografted with human MM473 cells assessed as body weight loss at 90 mg/kg, iv administered every 4 days per week for 3 weeks measured during compound dosing and on day 40 post last dose; type: organism-based; settings: in vivo
Procedure, shortened: as §2

[47] = target: Histone deacetylase 2 (Homo sapiens, UniProt Q92769); assay: Inhibition of HDAC2 (unknown origin) using RHKK(Ac)AMC as substrate after 1 to 2 hrs by fluorescence assay
Sequence of Histone deacetylase 2 (Q92769 whole entry): as the sequence (Q92769 whole entry, looked up) above

[48] = Cell cycle arrest in human MM487 cells assessed as accumulation at G0/G1 phase at 0.3 uM after 48 hrs by propidium iodide staining-based flow cytometric method (reference value: 73.8%); type: functional
[49] = tested on: OCI-Ly3; assay: cells; settings: Homo sapiens, OCI-Ly3, 72 h
[50] = tested on: KM-H2; assay: cells; settings: Homo sapiens, KM-H2, 72 h
[51] = tested on: MM473; assay: Induction of apoptosis in human MM473 cells at 4 uM after 72 hrs by propidium iodide staining-based flow cytometric method (reference value: 1.4%); type: functional
[52] = target: Protein deacetylase HDAC6 (Homo sapiens, UniProt Q9UBN7); assay: Inhibition of HDAC6 (unknown origin) using RHKK(Ac)AMC as substrate after 1 to 2 hrs by fluorescence assay
Sequence of Protein deacetylase HDAC6 (Q9UBN7 whole entry): as the sequence (Q9UBN7 whole entry) above

[53] = cells; type: functional, cell-based; settings: Homo sapiens, MM487, 72 h
[54] = tested on: MM473; assay: Cell cycle arrest in human MM473 cells assessed as accumulation at G0/G1 phase at 4 uM after 72 hrs by propidium iodide staining-based flow cytometric method (reference value: 80.2%); type: functional

CC[C@@]1(O)C(=O)OCc2c1cc1n(c2=O)Cc2c-1nc1ccccc1c2/C=N/OCCCCCC(=O)NCCSSCCNC(=O)/C(Cc1ccc(O)c(Br)c1)=N\O
IC50 [1]: 1900 nM | Activity [2]: 21.2% | Activity [3]: 15.7% | IC50 [4]: 8.4 µM | IC50 [5]: Not Active | Activity [6]: 14.5% | Activity [7]: 3.8% | IC50 [8]: 830 nM | Activity [9]: 1.8% | Activity [10]: 4.5% | IC50 [11]: 47 nM | Activity [12]: 58.97% | Activity [13]: 59.2% | IC50 [14]: 660 nM | IC50 [15]: 4 µM | Activity [16]: 2.6% | IC50 [17]: 7.55 nM | IC50 [18]: 300 nM | inhibition [19]: inactive | Activity [20]: 9.9% | Activity [21]: 25.4% | IC50 [22]: 760 nM | IC50 [23]: 60 nM | Activity [24]: 19.6% | IC50 [25]: 180 nM | IC50 [26]: 600 nM | Activity [27]: 20.6% | Activity [28]: 28% | IC50 [29]: 170 nM | Activity [30]: 77.62% | inhibition [31]: Active | Activity [32]: 13.1% | Activity [33]: 67.8% | IC50 [34]: 470 nM | IC50 [35]: 50 nM | Activity [36]: 12% | inhibition in vivo at 90 mg/kg [37]: 78% | Activity [38]: 79.3% | IC50 [39]: 150 nM | Activity [40]: 13.1% | IC50 [41]: 220 nM | IC50 [42]: 110 nM | Activity [43]: 83.5% | IC50 [44]: 35 nM | IC50 [45]: 110 nM | Activity [46]: Non-Toxic | IC50 [47]: 327 nM | Activity [48]: 16.5% | IC50 [49]: 100 nM | IC50 [50]: 280 nM | Activity [51]: 11% | IC50 [52]: 709 nM | IC50 [53]: 130 nM | Activity [54]: 6.2%

CC[C@@]1(O)C(=O)OCc2c1cc1n(c2=O)Cc2c-1nc1ccc(O)cc1c2/C=N/OCCCCCC(=O)NCCSSCCNC(=O)/C(Cc1ccc(O)c(Br)c1)=N\O
IC50 [5]: Not Active | IC50 [17]: 9.12 nM | IC50 [29]: 880 nM | IC50 [35]: 200 nM | IC50 [39]: 253 nM | IC50 [47]: 410 nM | IC50 [52]: 1490 nM
